Measurements: ChEMBL document CHEMBL1240368, “Chloroquine modulates HIV-1-induced plasmacytoid dendritic cell alpha interferon: implication for T-cell activation” (Antimicrob Agents Chemother, 2010)
The source made the active and inactive calls.

Legend:
[1] = molecular target: T1, Toll-like receptor (TLR7/TLR9) (Homo sapiens) (UniProt Q9NR96+Q9NYK1); assay: Inhibition of TLR7/TLR9-mediated activation of aldrithiol-2-treated HIV1 Ada-stimulated human PBMC assessed as CD86 expressing cells at 100 uM after 20 hrs by flow cytometry; type: cell-based; design: scale not given: the % may be the effect or the level left
Summary of the method: (§1)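 PBMC preincubated 1 h ± 100 μM chloroquine, stimulated 20 h with AT-2 HIV-1 Ada or MN (500 ng/ml p24); pDC gated Lin1− CD123+ HLA-DR+; surface CD86 (% cells), CD83 (% cells), or intracellular IRAK-4, IRF-7, IDO after Cytofix/Cytoperm with rabbit antibody plus PE anti-rabbit (MFI) by flow cytometry; microvesicle controls.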

[2] = molecular target: T1, Toll-like receptor (TLR7/TLR9) (Homo sapiens); assay: Inhibition of TLR7/TLR9-mediated maturation of aldrithiol-2-treated HIV1 Ada-stimulated human PBMC assessed as CD83 expressing cells at 100 uM after 20 hrs by flow cytometry; type: cell-based; design: scale not given: the % may be the effect or the level left; summary of the method: as §1
[3] = molecular target: T1, Toll-like receptor (TLR7/TLR9) (Homo sapiens); assay: Inhibition of TLR7/TLR9-mediated activation of aldrithiol-2-treated HIV1 MN-stimulated human PBMC assessed as CD86 expressing cells at 100 uM after 20 hrs by flow cytometry; type: cell-based; design: scale not given: the % may be the effect or the level left; summary of the method: as §1
[4] = molecular target: T1, Toll-like receptor (TLR7/TLR9) (Homo sapiens); assay: Inhibition of TLR7/TLR9-mediated maturation of aldrithiol-2-treated HIV1 MN-stimulated human PBMC assessed as CD83 expressing cells at 100 uM after 20 hrs by flow cytometry; type: cell-based; design: scale not given: the % may be the effect or the level left; summary of the method: as §1
[5] = molecular target: T2, Toll-like receptor 7 (Homo sapiens) (UniProt Q9NYK1); assay: Inhibition of TLR7-mediated upregulation of IRAK4 expression in aldrithiol-2-treated HIV1 Ada-stimulated human PBMC at 100 uM after 20 hrs by flow cytometry; summary of the method: as §1
T2 sequence (whole entry): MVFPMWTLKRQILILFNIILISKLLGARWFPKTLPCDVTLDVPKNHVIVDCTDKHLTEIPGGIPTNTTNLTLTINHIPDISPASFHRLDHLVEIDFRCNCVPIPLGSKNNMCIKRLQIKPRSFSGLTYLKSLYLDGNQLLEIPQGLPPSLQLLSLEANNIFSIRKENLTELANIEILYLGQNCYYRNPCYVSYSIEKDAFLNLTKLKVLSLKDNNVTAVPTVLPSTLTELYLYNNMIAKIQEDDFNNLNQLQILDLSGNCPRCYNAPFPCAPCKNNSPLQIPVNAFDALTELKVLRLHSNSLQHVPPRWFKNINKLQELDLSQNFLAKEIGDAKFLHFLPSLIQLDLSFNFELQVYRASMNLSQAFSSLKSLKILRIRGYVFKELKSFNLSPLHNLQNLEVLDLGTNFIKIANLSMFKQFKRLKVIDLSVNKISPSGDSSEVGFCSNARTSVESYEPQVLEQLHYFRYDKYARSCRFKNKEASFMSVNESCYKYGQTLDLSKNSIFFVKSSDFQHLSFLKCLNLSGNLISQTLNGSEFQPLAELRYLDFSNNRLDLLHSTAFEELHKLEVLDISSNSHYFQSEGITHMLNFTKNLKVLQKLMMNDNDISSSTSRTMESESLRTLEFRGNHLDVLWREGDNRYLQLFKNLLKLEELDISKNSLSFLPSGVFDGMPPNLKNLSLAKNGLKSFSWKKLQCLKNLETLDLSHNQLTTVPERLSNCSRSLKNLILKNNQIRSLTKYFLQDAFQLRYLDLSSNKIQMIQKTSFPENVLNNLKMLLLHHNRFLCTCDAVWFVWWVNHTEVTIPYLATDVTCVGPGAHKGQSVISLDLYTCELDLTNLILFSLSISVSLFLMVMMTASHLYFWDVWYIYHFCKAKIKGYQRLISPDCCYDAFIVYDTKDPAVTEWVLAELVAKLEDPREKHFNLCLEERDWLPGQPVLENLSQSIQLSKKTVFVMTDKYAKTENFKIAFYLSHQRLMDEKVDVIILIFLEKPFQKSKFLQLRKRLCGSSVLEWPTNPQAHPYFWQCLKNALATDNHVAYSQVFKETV

[6] = molecular target: T2, Toll-like receptor 7 (Homo sapiens); assay: Inhibition of TLR7-mediated upregulation of IRAK4 expression in aldrithiol-2-treated HIV1 MN-stimulated human PBMC at 100 uM after 20 hrs by flow cytometry; summary of the method: as §1
[7] = molecular target: T2, Toll-like receptor 7 (Homo sapiens); assay: Inhibition of TLR7-mediated upregulation of IRF7 expression in aldrithiol-2-treated HIV1 Ada-stimulated human PBMC at 100 uM after 20 hrs by flow cytometry; summary of the method: as §1
[8] = molecular target: T2, Toll-like receptor 7 (Homo sapiens); assay: Inhibition of TLR7-mediated upregulation of IRF7 expression in aldrithiol-2-treated HIV1 MN-stimulated human PBMC at 100 uM after 20 hrs by flow cytometry; summary of the method: as §1
[9] = molecular target: T1, Toll-like receptor (TLR7/TLR9) (Homo sapiens); assay: Inhibition of TLR7/TLR9-mediated activation of aldrithiol-2-treated HIV1 Ada-stimulated human PBMC assessed as CD38-MFI level in activated CD8-positive cells at 5 uM after 20 hrs by flow cytometry; type: cell-based
Summary of the method: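 PBMC preincubated 1 h with 5 μM chloroquine, then stimulated with AT-2 HIV-1 Ada for 20 h; CD38 surface expression on gated CD3+ CD8+ T cells by flow cytometry, expressed as CD38 MFI.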

[10] = molecular target: T1, Toll-like receptor (TLR7/TLR9) (Homo sapiens); assay: Inhibition of TLR7/TLR9-mediated activation of exogenous rIFNalpha2A-stimulated human CD8-positive T cells assessed as […] at 5 uM after 20 hrs by flow cytometry; type: cell-based; settings: T-cell
Summary of the method: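 Bead-enriched CD8+ T cells (indirect negative isolation) preincubated 1 h with 5 μM chloroquine, then given 1,000 U/ml rIFN-α2a for 20 h; CD38 MFI on CD3+ CD8+ cells by flow cytometry; anti-IFN-αR 64G12 (10 μg/ml, 30 min pretreatment) used as comparator; n = 3 experiments.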

[11] = molecular target: T1, Toll-like receptor (TLR7/TLR9) (Homo sapiens); assay: Inhibition of TLR7/TLR9-mediated upregulation of indoleamine 2,3-dioxygenase expression in aldrithiol-2-treated HIV1 Ada-stimulated human PBMC at 100 uM after 20 hrs by flow cytometry; summary of the method: as §1
[12] = molecular target: T1, Toll-like receptor (TLR7/TLR9) (Homo sapiens); assay: Inhibition of TLR7/TLR9-mediated upregulation of indoleamine 2,3-dioxygenase expression in aldrithiol-2-treated HIV1 MN-stimulated human PBMC at 100 uM after 20 hrs by flow cytometry; summary of the method: as §1
[13] = molecular target: T1, Toll-like receptor (TLR7/TLR9) (Homo sapiens); assay: Inhibition of TLR7/TLR9-mediated indoleamine 2,3-dioxygenase activation in aldrithiol-2-treated HIV1 Ada-stimulated human PBMC assessed as decrease in kynurenine to tryptophan level at 100 uM after 20 hrs by fluorometric assay; type: protein assay
Summary of the method: (§2)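 PBMC (1 × 10^6/well) ± 100 μM chloroquine (1 h preincubation), stimulated 20 h with AT-2 HIV-1, 3M-011 or CpG A. Kynurenine in supernatant: 30% TCA, 50°C, 30 min, then Ehrlich's reagent, absorbance 490 nm. Tryptophan: 20% TCA, then TCA/formaldehyde/FeCl3 at 90°C for 2 h, fluorescence ex 360/em 460 nm. Duplicates, standard curves; reported as kynurenine/tryptophan ratio.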

[14] = molecular target: T1, Toll-like receptor (TLR7/TLR9) (Homo sapiens); assay: Inhibition of TLR7/TLR9-mediated indoleamine 2,3-dioxygenase activation in aldrithiol-2-treated HIV1 MN-stimulated human PBMC assessed as decrease in kynurenine to tryptophan level at 100 uM after 20 hrs by fluorometric assay; type: protein assay; summary of the method: as §2
[15] = molecular target: T3, TLR7 and TLR8 (Homo sapiens) (UniProt Q9NYK1+Q9NR97); assay: Inhibition of TLR7/TLR8-mediated indoleamine 2,3-dioxygenase activation in 3M-011-stimulated human PBMC assessed as decrease in kynurenine to tryptophan level at 100 uM after 20 hrs by ELISA; type: protein assay
[16] = molecular target: T4, Toll-like receptor 9 (Homo sapiens) (UniProt Q9NR96); assay: Inhibition of TLR9-mediated indoleamine 2,3-dioxygenase activation in CpGA-stimulated human PBMC assessed as decrease in kynurenine to tryptophan level at 100 uM after 20 hrs by ELISA
T4 sequence (whole entry): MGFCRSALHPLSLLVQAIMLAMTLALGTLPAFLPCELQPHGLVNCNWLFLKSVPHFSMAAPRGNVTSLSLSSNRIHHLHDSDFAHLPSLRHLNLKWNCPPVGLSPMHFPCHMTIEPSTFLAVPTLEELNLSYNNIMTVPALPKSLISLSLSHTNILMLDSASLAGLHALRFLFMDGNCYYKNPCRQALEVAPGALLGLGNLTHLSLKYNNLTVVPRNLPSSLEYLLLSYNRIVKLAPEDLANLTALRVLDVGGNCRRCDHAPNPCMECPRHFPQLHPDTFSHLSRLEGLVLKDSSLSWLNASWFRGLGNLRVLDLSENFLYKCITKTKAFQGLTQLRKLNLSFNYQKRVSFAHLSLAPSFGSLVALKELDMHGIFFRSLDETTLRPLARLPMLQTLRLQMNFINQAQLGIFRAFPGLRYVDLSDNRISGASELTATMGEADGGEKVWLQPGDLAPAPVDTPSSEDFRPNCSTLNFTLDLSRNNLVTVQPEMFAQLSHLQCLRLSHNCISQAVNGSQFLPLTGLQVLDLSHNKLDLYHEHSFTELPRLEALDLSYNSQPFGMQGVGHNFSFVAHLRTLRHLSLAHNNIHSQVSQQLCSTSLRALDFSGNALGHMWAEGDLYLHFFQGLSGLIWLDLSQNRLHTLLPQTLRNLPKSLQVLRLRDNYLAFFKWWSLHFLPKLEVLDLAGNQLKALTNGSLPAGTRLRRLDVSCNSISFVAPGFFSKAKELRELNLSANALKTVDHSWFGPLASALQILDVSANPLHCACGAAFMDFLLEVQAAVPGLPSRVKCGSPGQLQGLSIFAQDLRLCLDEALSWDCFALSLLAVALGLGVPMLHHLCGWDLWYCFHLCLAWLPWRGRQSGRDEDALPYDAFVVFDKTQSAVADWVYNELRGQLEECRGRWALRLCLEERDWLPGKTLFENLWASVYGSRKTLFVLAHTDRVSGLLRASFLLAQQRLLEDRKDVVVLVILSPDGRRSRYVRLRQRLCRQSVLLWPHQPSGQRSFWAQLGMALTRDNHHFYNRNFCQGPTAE

[17] = molecular target: T1, Toll-like receptor (TLR7/TLR9) (Homo sapiens); assay: Inhibition of TLR7/TLR9-mediated upregulation of PDL1 expression in aldrithiol-2-treated HIV1 Ada-stimulated human PBMC at 100 uM after 20 hrs by flow cytometry
Summary of the method: (§3)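 Human PBMC (1 × 10^6 cells/well) preincubated 1 h with 100 μM chloroquine or medium, then cultured 20 h at 37°C with AT-2 HIV-1 (500 ng/ml p24), 3M-011 (3.0 μM) or CpG A (4 μg/ml); PDL-1 on pDC read as MFI by flow cytometry.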

[18] = molecular target: T1, Toll-like receptor (TLR7/TLR9) (Homo sapiens); assay: Inhibition of TLR7/TLR9-mediated upregulation of PDL1 expression in aldrithiol-2-treated HIV1 MN-stimulated human PBMC at 100 uM after 20 hrs by flow cytometry; summary of the method: as §3
[19] = molecular target: T3, TLR7 and TLR8 (Homo sapiens); assay: Inhibition of TLR7/TLR8-mediated upregulation of PDL1 expression in 3M-011-stimulated human PBMC at 100 uM after 20 hrs by flow cytometry; summary of the method: as §3
[20] = molecular target: T4, Toll-like receptor 9 (Homo sapiens); assay: Inhibition of TLR9-mediated upregulation of PDL1 expression in CpGA-stimulated human PBMC at 100 uM after 20 hrs by flow cytometry; summary of the method: as §3
[21] = molecular target: T4, Toll-like receptor 9 (Homo sapiens); assay: Inhibition of TLR9-mediated IFN-alpha production in CpGA-stimulated human PBMC at 100 uM after 20 hrs by ELISA
[22] = molecular target: T3, TLR7 and TLR8 (Homo sapiens); assay: Inhibition of TLR7/TLR8-mediated IFN-alpha production in 3M-011-stimulated human PBMC at 100 uM after 20 hrs by ELISA
[23] = molecular target: T2, Toll-like receptor 7 (Homo sapiens); assay: Inhibition of TLR7-mediated IFN-alpha production in aldrithiol-2-treated HIV1 MN-stimulated human PBMC after 20 hrs by ELISA
[24] = molecular target: T2, Toll-like receptor 7 (Homo sapiens); assay: Inhibition of TLR7-mediated IFN-alpha production in aldrithiol-2-treated HIV1 Ada-stimulated human PBMC after 20 hrs by ELISA
[25] = molecular target: T2, Toll-like receptor 7 (Homo sapiens); assay: Inhibition of TLR7-mediated IFN-alpha production in aldrithiol-2-treated HIV1 MN-stimulated human PBMC at 100 uM after 20 hrs by ELISA
[26] = molecular target: T2, Toll-like receptor 7 (Homo sapiens); assay: Inhibition of TLR7-mediated IFN-alpha production in aldrithiol-2-treated HIV1 Ada-stimulated human PBMC at 100 uM after 20 hrs by ELISA

T3 sequence (Q9NR97 whole entry, looked up, one chain of several): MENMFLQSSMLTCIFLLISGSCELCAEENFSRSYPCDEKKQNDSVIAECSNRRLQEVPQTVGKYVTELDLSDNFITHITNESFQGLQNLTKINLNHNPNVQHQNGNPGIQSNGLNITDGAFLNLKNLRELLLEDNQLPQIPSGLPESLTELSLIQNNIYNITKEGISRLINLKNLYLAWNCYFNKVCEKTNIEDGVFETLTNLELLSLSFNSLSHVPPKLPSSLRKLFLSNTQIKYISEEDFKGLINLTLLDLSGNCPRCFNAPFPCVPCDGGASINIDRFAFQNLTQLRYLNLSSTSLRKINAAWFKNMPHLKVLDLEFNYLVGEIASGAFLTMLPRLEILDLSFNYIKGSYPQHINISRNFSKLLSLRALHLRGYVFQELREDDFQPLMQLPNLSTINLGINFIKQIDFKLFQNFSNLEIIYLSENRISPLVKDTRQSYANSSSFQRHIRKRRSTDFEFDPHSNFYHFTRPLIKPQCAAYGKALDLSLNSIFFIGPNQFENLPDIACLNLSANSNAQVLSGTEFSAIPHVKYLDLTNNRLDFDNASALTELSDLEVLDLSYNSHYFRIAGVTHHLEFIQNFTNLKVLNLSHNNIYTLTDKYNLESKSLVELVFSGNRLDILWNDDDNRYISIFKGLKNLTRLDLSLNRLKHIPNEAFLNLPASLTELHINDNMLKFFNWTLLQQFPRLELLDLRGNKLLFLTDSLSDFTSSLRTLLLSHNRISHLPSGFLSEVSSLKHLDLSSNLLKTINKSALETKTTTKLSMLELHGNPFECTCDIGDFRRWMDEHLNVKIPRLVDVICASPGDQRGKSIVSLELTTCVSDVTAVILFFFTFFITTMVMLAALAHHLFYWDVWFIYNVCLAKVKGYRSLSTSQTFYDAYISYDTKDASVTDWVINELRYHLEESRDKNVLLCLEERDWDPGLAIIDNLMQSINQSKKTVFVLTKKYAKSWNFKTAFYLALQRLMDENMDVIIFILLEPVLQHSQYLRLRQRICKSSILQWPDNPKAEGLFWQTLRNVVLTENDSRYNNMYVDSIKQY

CCN(CC)CCCC(C)Nc1ccnc2cc(Cl)ccc12 (stereo unspecified)
active: inhibition [5] | inhibition [6] | inhibition [7] | inhibition [8] | inhibition [11] | inhibition [12] | inhibition [13] | inhibition [14] | inhibition [15] | inhibition [16] | inhibition [17] | inhibition [18] | inhibition [19] | inhibition [20] | inhibition [21] | inhibition [22] | inhibition [23] Dose-dependent effect | inhibition [24] Dose-dependent effect | inhibition [25] | inhibition [26]
inactive: inhibition [10]
8.2%: Activity [3]
12.6%: Activity [2]
11.1%: Activity [1]
23.4%: inhibition [9]
14.3%: Activity [4]
